Assay results published in ChEMBL document CHEMBL1143108, “Design and SAR of selective T-type calcium channel antagonists containing a biaryl sulfonamide core” (Bioorg Med Chem Lett, 2008).

Columns and labels:
[1] = biological target: T1, Voltage-dependent T-type calcium channel subunit alpha-1H (Homo sapiens, UniProt O95180); assay: Antagonist activity at human alpha1H T-type calcium channel expressed in HEK293 cells by patch clamp technique; format: functional, cell-based
How it was run: (§1)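 Whole-cell patch clamp. Peak inward current measured before and after compound addition to the bath.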

[2] = Ratio of IC50 for L-type calcium channel in rat aorta method to IC50 for human T-type calcium channel in patch clamp method; format: tissue-based
[3] = biological target: Voltage-gated L-type calcium channel (Rattus norvegicus, UniProt P22002+Q02485+P27732); assay: Antagonist activity at L-type calcium channel in rat aorta; format: functional, tissue-based
How it was run: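 Rat aorta rings contracted near-maximally with KCl. Test compound added at increasing doses, and IC50 taken for inhibition of force as a functional L-type calcium channel read-out.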

[4] = biological target: T1, Voltage-dependent T-type calcium channel subunit alpha-1H; assay: Antagonist activity at human alpha1H T-type calcium channel expressed in HEK293 cells at 1 uM by patch clamp technique; format: functional, cell-based; how it was run: as §1

T1 sequence (O95180 whole entry): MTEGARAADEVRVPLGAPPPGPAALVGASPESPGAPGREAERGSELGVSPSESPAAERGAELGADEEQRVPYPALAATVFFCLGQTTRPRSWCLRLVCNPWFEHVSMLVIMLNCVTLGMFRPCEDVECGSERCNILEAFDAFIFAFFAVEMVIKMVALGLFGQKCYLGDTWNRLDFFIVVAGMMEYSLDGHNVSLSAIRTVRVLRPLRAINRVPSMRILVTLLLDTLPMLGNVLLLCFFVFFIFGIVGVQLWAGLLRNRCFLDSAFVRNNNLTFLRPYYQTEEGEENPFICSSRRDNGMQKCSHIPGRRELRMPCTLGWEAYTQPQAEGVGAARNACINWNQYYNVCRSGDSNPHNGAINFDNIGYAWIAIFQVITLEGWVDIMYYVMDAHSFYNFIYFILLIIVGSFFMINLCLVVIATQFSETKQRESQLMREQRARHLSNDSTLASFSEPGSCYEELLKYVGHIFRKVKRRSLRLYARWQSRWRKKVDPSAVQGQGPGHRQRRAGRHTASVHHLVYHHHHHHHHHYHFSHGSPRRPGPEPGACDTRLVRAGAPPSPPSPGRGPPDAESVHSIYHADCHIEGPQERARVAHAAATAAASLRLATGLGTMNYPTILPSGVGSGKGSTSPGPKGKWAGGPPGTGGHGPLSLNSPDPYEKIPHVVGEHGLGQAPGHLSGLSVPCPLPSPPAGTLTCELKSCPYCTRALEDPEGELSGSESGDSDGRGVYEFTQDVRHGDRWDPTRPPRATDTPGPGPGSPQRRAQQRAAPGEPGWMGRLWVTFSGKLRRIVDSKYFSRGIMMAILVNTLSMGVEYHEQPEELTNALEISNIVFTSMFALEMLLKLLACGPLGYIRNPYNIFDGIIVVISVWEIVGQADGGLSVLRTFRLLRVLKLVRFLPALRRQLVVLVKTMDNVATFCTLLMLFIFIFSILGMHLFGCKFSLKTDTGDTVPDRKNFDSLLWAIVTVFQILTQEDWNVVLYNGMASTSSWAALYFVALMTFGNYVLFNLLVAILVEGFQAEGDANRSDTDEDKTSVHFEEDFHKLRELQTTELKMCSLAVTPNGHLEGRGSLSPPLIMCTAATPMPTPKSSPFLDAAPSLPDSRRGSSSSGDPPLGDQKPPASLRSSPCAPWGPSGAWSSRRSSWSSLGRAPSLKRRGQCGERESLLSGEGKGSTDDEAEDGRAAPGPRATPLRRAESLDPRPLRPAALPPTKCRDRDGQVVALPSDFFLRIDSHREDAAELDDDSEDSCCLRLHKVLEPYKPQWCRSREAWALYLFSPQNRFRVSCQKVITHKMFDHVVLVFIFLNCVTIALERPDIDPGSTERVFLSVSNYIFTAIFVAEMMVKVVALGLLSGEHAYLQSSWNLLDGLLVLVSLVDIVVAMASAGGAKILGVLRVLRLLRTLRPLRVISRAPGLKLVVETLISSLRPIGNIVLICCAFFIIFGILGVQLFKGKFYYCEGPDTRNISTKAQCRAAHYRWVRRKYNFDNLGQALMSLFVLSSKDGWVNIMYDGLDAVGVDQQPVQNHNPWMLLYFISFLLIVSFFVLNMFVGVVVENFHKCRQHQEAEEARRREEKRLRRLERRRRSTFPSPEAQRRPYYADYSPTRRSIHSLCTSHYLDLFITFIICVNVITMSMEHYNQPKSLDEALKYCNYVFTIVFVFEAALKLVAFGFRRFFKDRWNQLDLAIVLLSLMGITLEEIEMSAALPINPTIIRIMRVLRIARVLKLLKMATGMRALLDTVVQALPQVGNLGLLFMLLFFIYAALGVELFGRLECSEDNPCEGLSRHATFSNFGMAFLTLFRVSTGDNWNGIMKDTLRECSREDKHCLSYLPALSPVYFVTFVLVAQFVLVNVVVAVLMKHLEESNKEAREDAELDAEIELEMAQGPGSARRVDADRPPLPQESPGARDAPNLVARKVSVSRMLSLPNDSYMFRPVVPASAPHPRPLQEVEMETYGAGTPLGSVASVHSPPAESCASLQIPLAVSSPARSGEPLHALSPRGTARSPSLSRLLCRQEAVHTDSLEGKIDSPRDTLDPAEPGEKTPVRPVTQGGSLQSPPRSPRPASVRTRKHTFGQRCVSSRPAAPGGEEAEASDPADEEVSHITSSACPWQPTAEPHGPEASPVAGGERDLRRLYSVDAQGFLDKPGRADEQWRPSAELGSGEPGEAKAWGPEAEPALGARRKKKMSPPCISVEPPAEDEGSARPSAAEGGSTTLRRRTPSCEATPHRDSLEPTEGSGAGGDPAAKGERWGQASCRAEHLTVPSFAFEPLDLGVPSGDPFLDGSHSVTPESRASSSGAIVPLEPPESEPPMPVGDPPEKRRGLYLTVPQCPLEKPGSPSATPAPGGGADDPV

Compound	IC50 [1] [nM]	Ratio IC50 [2]	IC50 [3] [nM]	inhibition [4] [%]
CN(CC(=O)Nc1cccc(S(=O)(=O)N(Cc2ccccc2)c2cccc(Cl)c2)c1)C(=O)OCc1ccccc1	110	109	12000	
CC(C)CCCN(c1cccc(Cl)c1)S(=O)(=O)c1cccc(NC(=O)CN(C)C(=O)OCc2ccccc2)c1	180	67	12000	
CC(=O)N(CCCN(C)S(=O)(=O)c1ccc(Oc2ccccc2)cc1)C(CC(=O)OC(C)C)c1cccc(Cl)c1 (stereo unspecified)				17
CC1=C(C(=O)OC(C)C)C(c2cccc(Cl)c2)N(CCCN(C)C(=O)c2ccc(Oc3ccccc3)cc2)C(=O)N1 (single isomer, unassigned; enantiomer 1)	180			
CC(=O)N(CCCN(C)C(=O)c1ccc(Oc2ccccc2)cc1)Cc1cccc(Cl)c1				5
CC(=O)Nc1cccc(S(=O)(=O)N(CC(=O)OC(C)C)c2cccc(Cl)c2)c1				0
CCOC(=O)CN(c1cccc(Cl)c1)S(=O)(=O)c1cccc(NC(=O)CN(C)C(=O)OCc2ccccc2)c1				35
COCC(=O)O[C@]1(CCN(C)CCCc2nc3ccccc3[nH]2)CCc2cc(F)ccc2[C@@H]1C(C)C [MIBEFRADIL]			7000	
CC(C)NC(=O)CN(c1cccc(Cl)c1)S(=O)(=O)c1cccc(NC(=O)CN(C)C(=O)OCc2ccccc2)c1	1700	> 17	> 30000	
CC(C)OC(=O)c1ccc(NC(=O)CCc2ccccc2)cc1-c1cccc(Cl)c1				6
CN(CC(=O)Nc1cccc(S(=O)(=O)N(CC(=O)O)c2cccc(Cl)c2)c1)C(=O)OCc1ccccc1				11
CC(C)OC(=O)CN(c1cccc(Cl)c1)S(=O)(=O)c1cccc(NC(=O)Cc2ccccc2)c1				40
CC(=O)N(CCCN(C)S(=O)(=O)c1ccc(Oc2ccccc2)cc1)Cc1cccc(Cl)c1				30
CC1=C(C(=O)OC(C)C)C(c2cccc(Cl)c2)N(CCCN(C)C(=O)c2ccc(Oc3ccccc3)cc2)C(=O)N1 (stereo unspecified)	250		2100	
CC1=C(C(=O)OC(C)C)C(c2cccc(Cl)c2)N(CCCN(C)C(=O)c2ccc(Oc3ccccc3)cc2)C(=O)N1 (single isomer, unassigned; enantiomer 2)	650		3800	
CC(C)OC(=O)CN(c1cccc(Cl)c1)S(=O)(=O)c1cccc(NC(=O)CCc2ccccc2)c1	540	> 55	> 30000	
CC(C)OC(=O)CN(c1cccc(Cl)c1)S(=O)(=O)c1cccc(NC(=O)CCNC(=O)OCc2ccccc2)c1	420	41	17000	73
CC(C)OC(=O)c1ccc(NC(=O)CN(C)C(=O)OCc2ccccc2)cc1-c1cccc(Cl)c1				24
CC(C)OC(=O)CN(c1cccc(Cl)c1)S(=O)(=O)c1cccc(NC(=O)CN(C)C(=O)OCc2ccccc2)c1	240	62	15000	78
CN(C)CCNC(=O)CN(c1cccc(Cl)c1)S(=O)(=O)c1cccc(NC(=O)CN(C)C(=O)OCc2ccccc2)c1				22
